Assay outcomes from PubChem BioAssay.
A selection: hits, their analogues and other compounds. The true share with any hit is near 4.4%.
GRIN3A LBD mod: NR3A (human) ligand-binding domain modulation. NR3A LBD differential scanning fluorimetry, Tm shift; 0% = protein alone, 100% = glycine-bound protein. Tm shift relative to glycine control, % at 25 µM. 340,000 tested, 2.5% active;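 active means melting temperature shift of at least 10% of the positive control shift, at one fixed dose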
MPTP block: permeability transition pore inhibition. isolated mouse mitochondria, Ca2+ swelling absorbance, 30 min. inhibition, % at 10 µM. 360,000 tested, 1.4% active. AID 602449;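 active means inhibition of 50% or more, scaled per plate between neutral and stimulator controls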;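 further: 0% = DMSO wells given calcium and 100% = 1 mM EGTA wells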
SENP1 FRET inh: inhibitors of human SENP1 SUMO protease catalytic domain | 360,000 tested, 0.21% active | Q9P0U3 | recombinant SENP1 catalytic domain, CyPet-SUMO1-YPet FRET cleavage | inhibition, % at 10 µM;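 active means inhibition at least 30% at 10 µM, raw YFP signal under a set limit, fluorescence ratio 0.5 to 1.5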;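 further: 0% = enzyme with DMSO and 100% = no enzyme wells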
Target sequence (Q9P0U3 419-644 limits assumed): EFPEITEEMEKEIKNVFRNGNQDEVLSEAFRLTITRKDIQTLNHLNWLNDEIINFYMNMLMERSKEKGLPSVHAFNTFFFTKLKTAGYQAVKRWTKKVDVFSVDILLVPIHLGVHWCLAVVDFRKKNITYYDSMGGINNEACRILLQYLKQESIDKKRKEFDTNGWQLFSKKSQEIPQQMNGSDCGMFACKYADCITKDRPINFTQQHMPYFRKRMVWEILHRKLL
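Material: hSENP1 catalytic domain, recombinant; medium: Tris pH 8 with BME, BSA, NP40 and catalase; compound: single concentration of 10 µM compound, 0.5% DMSO final; technique: FRET read of cyan and yellow fluorescence; timing: 50 min enzyme reaction, room temperature, light-protected; reagent: SFCypet-SUMO1-SFYpet substrate at 25 nM; control set: no-enzyme low, enzyme-DMSO high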
EBI2 block: antagonists of human EBI2 receptor | P32249 | EBI2 beta-arrestin recruitment, luminescence, 7a,25-OHC stimulated | inhibition, % at 5 µM | 360,000 tested, 0.81% active | AID 651636; in the data active means inhibition above about 38%;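 further: enzyme fragment complementation signal reports receptor beta-arrestin coupling in cells; 0% = agonist plus DMSO wells and 100% = wells without agonist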
Target sequence (P32249 whole entry, looked up, the tested form may be a part): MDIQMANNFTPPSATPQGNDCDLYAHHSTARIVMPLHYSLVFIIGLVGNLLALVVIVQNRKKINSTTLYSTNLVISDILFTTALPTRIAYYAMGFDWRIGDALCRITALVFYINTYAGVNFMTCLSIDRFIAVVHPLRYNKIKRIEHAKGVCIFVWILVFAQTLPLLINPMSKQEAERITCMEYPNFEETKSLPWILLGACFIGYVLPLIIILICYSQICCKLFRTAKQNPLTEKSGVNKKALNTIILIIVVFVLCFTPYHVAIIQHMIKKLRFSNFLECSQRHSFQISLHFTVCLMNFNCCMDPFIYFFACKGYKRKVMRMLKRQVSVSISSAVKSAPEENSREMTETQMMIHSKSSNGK
EBI2 antag conf: confirmation of human EBI2 receptor antagonists. shares compounds with EBI2 block. EBI2 beta-arrestin luminescence, 7a,25-OHC antagonism. inhibition, % at 5 µM. 2,400 tested, 29% active. AID 651997;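 active means inhibition of at least 50%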
EBI2 ag: counter-screen for EBI2 antagonists: EBI2 agonist activity | shares compounds with EBI2 block | EBI2-expressing cells, agonist mode, luminescence, 60 min; 0% vehicle, 100% 7α,25-dihydroxycholesterol control | activation, % at 5 µM | 2,400 tested, under 10 active | AID 652000;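 active means activation of at least 50%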
bGal counter: beta-galactosidase inhibition counter-screen; shares compounds with EBI2 block; purified beta-galactosidase, luminescent Galacton Star, 15 min; inhibition, % at 5 µM; 2,400 tested, 1% active;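 active means replicate-average signal at least 3 plate SD below neutral wells, shown as high inhibition, flagging enzyme-inhibiting false positives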;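 further: 0% = DMSO wells with enzyme and 100% = wells lacking enzyme; higher means stronger loss of beta-gal luminescence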
Starred values were filed as active, the others as inactive; nt = no result given.

SMILES | GRIN3A LBD mod | MPTP block | SENP1 FRET inh | EBI2 block | EBI2 antag conf | EBI2 ag | bGal counter
O=C(COC(=O)c1nn(CCO)c(=O)c2ccccc12)Nc1ccc(Cl)c(Cl)c1 | -5 | 2 | -1 | -3 | nt | nt | nt
CC1(Cc2ccc3c(c2)OCO3)C(=O)Nc2c(Cl)ccc(Cl)c21 (centres undefined) | nt | 1 | -1 | 10 | nt | nt | nt
CCN(C(=O)c1cc2cc3ccc(C)cc3nc2o1)c1ccc(OC)cc1 | -5 | 4 | -1 | 42* | 51* | 1 | 4
Cc1sc2ncnc(OCC(=O)NCc3cccs3)c2c1C | -1 | -2 | -4 | -2 | nt | nt | nt
CCC(C)NC(=O)C1CCN(S(=O)(=O)c2cc([N+](=O)[O-])ccc2Cl)CC1 (centres undefined) | -1 | 1 | 1 | 0 | nt | nt | nt
COc1cccc(NC(=O)c2c([N+](=O)[O-])cnn2C)c1 | 2 | 1 | -1 | 0 | nt | nt | nt
CCc1c(C)nc2c(C)cccc2c1SCCC#N | 3 | 3 | 2 | 15 | nt | nt | nt
Cc1ccc2oc(=O)n(CCCOc3ccccc3C)c2c1 | 2 | -4 | 1 | 44* | 39 | 1 | 8
O=C(NCc1csc2ccc(Cl)cc12)Nc1cccc2ccccc12 | 2 | 18 | 1 | -1 | nt | nt | nt
CN(CC(=O)Nc1ccc(Cl)c(C(F)(F)F)c1)C(=O)C1CCN(C(=O)c2ccc(Cl)cc2)CC1 | -3 | -1 | -1 | 56* | 39 | -1 | -20
COc1ccccc1-c1cnc2c(Nc3cccc(OC(F)(F)C(F)F)c3)nccn12 | nt | 0 | 0 | 68* | 41 | -1 | -12
COc1cc(C(CC(=O)Nc2ncccc2C)N2Cc3ccccc3C2=O)cc(OC)c1OC (centres undefined) | 1 | 4 | -1 | -11 | nt | nt | nt
Cc1nnc(SCC(=O)Nc2nccs2)o1 | 1 | -2 | -2 | -22 | nt | nt | nt
COc1ccc(/C=N/NC(=O)CNC(=O)/C=C/c2ccccc2OC)cc1 | 0 | 2 | 0 | 77* | 57* | 0 | -17
Cc1ccc(CNC(=O)c2ccc(COc3ccccc3)cc2)cc1 | 1 | 0 | 2 | 52* | 56* | -1 | -19
CC1(C)CC(=O)C(CS(=O)(=O)c2ccccc2)=C(Cl)C1 | 2 | 0 | -1 | -51 | nt | nt | nt
COc1ccc(CNC(=O)C2CCN(S(=O)(=O)c3ccc(Br)s3)CC2)cc1 | 0 | 1 | 3 | 68* | 32 | -2 | -9
COc1ccc([C@H]2CC(=O)C=C(c3ccc4c(c3)sc3ccccc34)C2)cc1 | 1 | 0 | 1 | 55* | 19 | 1 | 9
Cc1ccc(NC(=O)CSc2ncn[nH]2)c([N+](=O)[O-])c1 | -1 | -1 | 3 | 5 | nt | nt | nt
CCOC(=O)c1c(C)[nH]c(C(=O)COC(=O)[C@H](C)N2C(=O)C3CCCCC3C2=O)c1C (some centres undefined) | -4 | -1 | 2 | -1 | nt | nt | nt
COc1cccc(CCNC(=O)CCCC(=O)c2ccccc2)c1 | 0 | 1 | 5 | 1 | nt | nt | nt
Cc1cc(NC(=O)c2ccccc2-c2ccccc2)ccc1Br | -13 | 7 | 3 | 28 | nt | nt | nt
COc1ccc(C2=CCC3CCCCN3C2)cc1OC (centres undefined) | -1 | -1 | -1 | 10 | nt | nt | nt
O=C(Nc1cnn(Cc2ccc(F)cc2)c1)c1noc2c1CCCC2 | -2 | 1 | -2 | 2 | nt | nt | nt
CCOC(=O)c1cc(-c2nnc(-c3ccc(Oc4ccccc4)cc3)o2)c(C)nc1C | -1 | 2 | -5 | 15 | nt | nt | nt
SMILES | GRIN3A LBD mod | MPTP block | SENP1 FRET inh | EBI2 block | EBI2 antag conf | EBI2 ag | bGal counter
COc1cccc(N2CCN(C(=O)c3cc4cc(Cl)ccc4[nH]3)CC2)c1 | -1 | 12 | -1 | 51* | 41 | 1 | 6
Cn1c(CC(=O)Nc2ccc(Cl)c(Cl)c2)n[nH]c1=S | 1 | 0 | -3 | -9 | nt | nt | nt
O=C1CCN(Cc2ccccc2)C=C1c1ccc2ccccc2c1 | 1 | 0 | 0 | 90* | 65* | 0 | -13
COC(=O)c1cc(=O)n(Cc2ccc(OC)c(OC)c2)c(=Nc2ccc(F)cc2)s1 | -3 | 2 | 3 | 70* | 50* | 0 | -9
CC(=O)Nc1ccc(S(=O)(=O)N2CCN(S(=O)(=O)c3ccc(NC(C)=O)cc3)CC2)cc1 | -1 | -1 | -1 | -7 | nt | nt | nt
CCOc1ccc(NC(=S)N2CCC(C(O)(c3ccccc3)c3ccccc3)CC2)cc1 | -6 | 0 | 1 | 44* | 2 | -1 | -8
O=C(/C=C/c1ccc(F)cc1)N1CCN(c2ncccn2)CC1 | 2 | 0 | 2 | 93* | 78* | -1 | -5
O=C(c1cc2cc(F)ccc2[nH]1)N1CCN(c2cccc(Cl)c2)CC1 | 4 | 1 | 0 | 61* | 48 | -1 | 0
COc1ccc(C2=NOC(Cn3nc(C(=O)NCc4ccc(C)cc4)cc3-c3ccccc3)C2)cc1 (centres undefined) | -4 | -2 | 0 | 44* | 39 | -1 | -9
CCOc1ccc(NC(=S)N(CCc2c(C)[nH]c3ccc(C)cc23)Cc2ccco2)cc1 | -1 | 0 | -4 | 40* | 29 | 0 | 3
Cc1ccc2c(c1)C(c1ccc(F)cc1)N(C(=O)c1cc3ccccc3oc1=O)CC(=O)N2 (centres undefined) | 2 | -1 | 0 | -1 | nt | nt | nt
COc1cc(CN2CCCCC2C(=O)Nc2ccc(Oc3ccccc3)nc2)ccc1O (centres undefined) | -1 | 0 | -4 | 87* | 50* | 0 | 3
COc1ccc(N2CCN(c3nc(-c4cccs4)nc4ccccc34)CC2)cc1 | 0 | 2 | 1 | 63* | 42 | 1 | 9
CC(=O)Oc1c(C)c(C)c2c(c1C)CC[C@@](C)(CCC[C@H](C)CCC[C@H](C)CCCC(C)C)O2 | -2 | -5 | -1 | 2 | nt | nt | nt
COC(=O)c1cc(=O)n(Cc2ccc(F)cc2)c(=Nc2ccccc2)s1 | -1 | 2 | 2 | 60* | 62* | 0 | 7
O=C(COc1ccc(F)cc1)N1CCC(c2ccccc2)C1 (centres undefined) | -2 | 0 | 1 | 57* | 27 | 0 | 3
O=c1cc(NCCCO)c2ccccc2o1 | 1 | 1 | 1 | -1 | nt | nt | nt
c1ccc(OCCN2CCNCC2)cc1 | -3 | -1 | 3 | 8 | nt | nt | nt
COc1ccccc1-c1cc(C(=O)N2CCN(c3ccccc3OC)CC2)no1 | 4 | -4 | -40 | 18 | nt | nt | nt
CN(Cc1ccccc1)C(=O)c1cc2cc(F)ccc2[nH]1 | -1 | 1 | 0 | 55* | 58* | 0 | 7
COc1ccc(NC(=O)COC(=O)CN2C(=O)C3CCCCC3C2=O)cc1 (centres undefined) | nt | -1 | 0 | -3 | nt | nt | nt
